Test results taken from EPA's CvTdb concentration-time database.

Tests used:
Mouse [1] = assay: concentration in plasma after dosing; conditions: 3 h; dosed: 2-Hydroxy-4-methoxybenzophenone; 250 mg/kg; oral; Female; B6C3F1
Mouse [2] = assay: concentration in plasma after dosing; conditions: 3 h; dosed: 2-Hydroxy-4-methoxybenzophenone; 50 mg/kg; iv; Female; B6C3F1
Mouse [3] = assay: concentration in plasma after dosing; conditions: 2 h; dosed: 2-Hydroxy-4-methoxybenzophenone; 250 mg/kg; oral; Male; B6C3F1
Rat [4] = assay: concentration in plasma after dosing; conditions: dosed: 2-Hydroxy-4-methoxybenzophenone, 250 mg/kg, oral, Male, F344
Mouse [5] = assay: concentration in plasma after dosing; conditions: 10 min; dosed: 2-Hydroxy-4-methoxybenzophenone; 500 mg/kg; oral; Female; B6C3F1
Mouse [6] = assay: concentration in plasma after dosing; conditions: 3 h; dosed: 2-Hydroxy-4-methoxybenzophenone; 50 mg/kg; iv; Male; B6C3F1
Rat [7] = assay: concentration in plasma after dosing; conditions: 0.5 h; dosed: Nitrite; 20 mg/kg; iv; Male; F344
Rat [8] = assay: concentration in plasma after dosing; conditions: 5 min; dosed: Nitrite; 40 mg/kg; oral; Female; F344
Rat [9] = assay: concentration in plasma after dosing; conditions: 2 min; dosed: Nitrite; 80 mg/kg; oral; Female; F344
Rat [10] = assay: concentration in liver after dosing; conditions: 3 h; dosed: Fluorotelomer alcohol 8+2; 24 mg/kg; oral; Male; Harlan Sprague Dawley
Rat [11] = assay: concentration in brain after dosing; conditions: 6 h; dosed: Perfluorooctanoic acid; 80 mg/kg; oral; Female; Harlan Sprague Dawley
Rat [12] = assay: concentration in liver after dosing; conditions: 3 h; dosed: Perfluorooctanoic acid; 12 mg/kg; oral; Male; Harlan Sprague Dawley
Rat [13] = assay: concentration in liver after dosing; conditions: 24 h; dosed: Perfluorooctanoic acid; 12 mg/kg; oral; Male; Harlan Sprague Dawley
Rat [14] = assay: concentration in liver after dosing; conditions: 6 h; dosed: Perfluorooctanoic acid; 12 mg/kg; oral; Male; Harlan Sprague Dawley
Rat [15] = assay: concentration in liver after dosing; conditions: 1200 h; dosed: Perfluorooctanoic acid; 12 mg/kg; oral; Male; Harlan Sprague Dawley
Rat [16] = assay: concentration in kidney after dosing; conditions: 12 h; dosed: Fluorotelomer alcohol 8+2; 24 mg/kg; oral; Male; Harlan Sprague Dawley
Rat [17] = assay: concentration in kidney after dosing; conditions: 3 h; dosed: Perfluorooctanoic acid; 12 mg/kg; oral; Male; Harlan Sprague Dawley
Rat [18] = assay: concentration in plasma after dosing; conditions: dosed: Fluorotelomer alcohol 8+2, 12 mg/kg, oral, Male, Harlan Sprague Dawley
Rat [19] = assay: concentration in plasma after dosing; conditions: dosed: Fluorotelomer alcohol 8+2, 12 mg/kg, oral, Male, Harlan Sprague Dawley; remark: listed apart in the source
Rat [20] = assay: concentration in plasma after dosing; conditions: dosed: 678-39-7, 40 mg/kg, iv, Female, Harlan Sprague-Dawley
Rat [21] = assay: concentration in plasma after dosing; conditions: 3 h; dosed: Fluorotelomer alcohol 8+2; 12 mg/kg; oral; Male; Harlan Sprague Dawley
Rat [22] = assay: concentration in brain after dosing; conditions: 3 h; dosed: Potassium Perfluorobutane Sulfonate; 20 mg/kg; oral; Male; Harlan Sprague Dawley
Rat [23] = assay: concentration in plasma after dosing; conditions: dosed: Potassium Perfluorobutane Sulfonate, 4 mg/kg, oral, Male, Harlan Sprague Dawley
Rat [24] = assay: concentration in plasma after dosing; conditions: 1.5 h; dosed: Potassium Perfluorobutane Sulfonate; 4 mg/kg; oral; Male; Harlan Sprague Dawley
Rat [25] = assay: concentration in plasma after dosing; conditions: dosed: Potassium Perfluorobutane Sulfonate, 4 mg/kg, iv, Male, F344
Rat [26] = assay: concentration in plasma after dosing; conditions: 1.5 h; dosed: Potassium Perfluorobutane Sulfonate; 20 mg/kg; oral; Male; Harlan Sprague Dawley
monkey = assay: concentration in blood after dosing; negative times count back from the end of exposure; conditions: dosed: methanol, 1200 ppm, inhalation, duration: 6 hr, male, Macaca mulatta
Procedure, shortened: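 Data points giving concentration or amount against time came from published in vivo toxicokinetic studies and from two structured collections. PubMed searching, classifier screening and manual review located the studies. Most points were digitised from plot screenshots using WebPlotDigitizer, the rest were copied from tables, and all keep their reported units.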

COc1ccc(C(=O)c2ccccc2)c(O)c1 [2-Hydroxy-4-methoxybenzophenone]
concentration in plasma (Mouse [1]): 36.8 ng/mL | concentration in plasma (Mouse [2]): 149 ng/mL | concentration in plasma (Mouse [3]): 55.1 ng/mL | concentration in plasma (Rat [4]; 10 min): 357 ng/mL | concentration in plasma (Rat [4]; 3 h): 91.3 ng/mL | concentration in plasma (Mouse [5]): 687 ng/mL | concentration in plasma (Mouse [6]): 218 ng/mL

O=N[O-] [Nitrite]
concentration in plasma (Rat [7]): 3700 ng/mL | concentration in plasma (Rat [8]): 8500 ng/mL | concentration in plasma (Rat [9]): 3900 ng/mL

O=C(O)C(F)(F)C(F)(F)C(F)(F)C(F)(F)C(F)(F)C(F)(F)C(F)(F)F [Perfluorooctanoic acid]
concentration in liver (Rat [10]): 1440 ng/g | concentration in brain (Rat [11]): 3290 ng/g | concentration in liver (Rat [12]): 41100 ng/g | concentration in liver (Rat [13]): 60800 ng/g | concentration in liver (Rat [14]): 57200 ng/g | concentration in liver (Rat [15]): 7530 ng/g | concentration in kidney (Rat [16]): 365 ng/g | concentration in kidney (Rat [17]): 36800 ng/g | concentration in plasma (Rat [18]; 0.25 h): 204 ng/mL | concentration in plasma (Rat [18]; 6 h): 438 ng/mL | concentration in plasma (Rat [19]; 0.5 h): 79.5 ng/mL | concentration in plasma (Rat [19]; 9 h): 793 ng/mL | concentration in plasma (Rat [20]; 0.75 h): 1830 ng/mL | concentration in plasma (Rat [20]; 12 h): 528 ng/mL | concentration in plasma (Rat [21]): 380 ng/mL

O=S(=O)([O-])C(F)(F)C(F)(F)C(F)(F)C(F)(F)F.[K+] [Potassium Perfluorobutane Sulfonate]
concentration in brain (Rat [22]): 552 ng/g | concentration in plasma (Rat [23]; 5 min): 320 ng/mL | concentration in plasma (Rat [23]; 3 h): 15100 ng/mL | concentration in plasma (Rat [24]): 13500 ng/mL | concentration in plasma (Rat [25]; 0.75 h): 21100 ng/mL | concentration in plasma (Rat [25]; 24 h): 171 ng/mL | concentration in plasma (Rat [26]): 58500 ng/mL

CO [methanol]
concentration in blood (monkey; 0.9399 h): 16100 ng/mL | concentration in blood (monkey; 1.959 h): 9030 ng/mL | concentration in blood (monkey; 2.967 h): 4920 ng/mL | concentration in blood (monkey; 4.499 h): 3110 ng/mL | concentration in blood (monkey; 6.031 h): 903 ng/mL | concentration in blood (monkey; -98 s, during exposure): 26900 ng/mL | concentration in blood (monkey; -3.07 h, during exposure): 21000 ng/mL | concentration in blood (monkey; -5.081 h, during exposure): 8330 ng/mL | concentration in blood (monkey; -5.593 h, during exposure): 4820 ng/mL
